This is an account of results in ChEMBL document CHEMBL1156279, “2-Cyano-3,10-dioxooleana-1,9(11)-dien-28-oic acid anhydride. A novel and highly potent anti-inflammatory and cytoprotective agent” (Bioorg Med Chem Lett, 2010).

Series [1] has as its target T1, Heme oxygenase 1 (Mus musculus) (UniProt P14901).
T1 sequence (whole entry): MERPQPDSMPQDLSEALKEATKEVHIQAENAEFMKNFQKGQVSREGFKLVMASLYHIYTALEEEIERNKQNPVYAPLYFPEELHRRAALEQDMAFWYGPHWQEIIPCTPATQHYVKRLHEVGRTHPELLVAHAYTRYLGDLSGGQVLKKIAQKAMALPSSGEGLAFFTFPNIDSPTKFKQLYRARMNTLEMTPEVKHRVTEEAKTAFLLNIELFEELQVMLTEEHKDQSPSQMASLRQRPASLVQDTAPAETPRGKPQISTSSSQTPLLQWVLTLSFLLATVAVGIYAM
Put plainly: Induction of HO1 in mouse RAW264.7 cells at 100 nM after 6 hrs by SDS-PAGE. The series is classed as cell-based. In outline: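 RAW 264.7 cells exposed to compounds at 100 nM for 6 hours. Total cell lysates resolved by SDS-PAGE, immunoblotted with HO-1 antibody, ECL detection.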

The next series concerns RAW264.7. Put plainly: Antiinflammatory activity against IFN-gamma-stimulated mouse RAW264.7 cells assessed as nitrite accumulation after 24 hrs by Griess reagent method. The series is classed as functional, cell-based. Conditions: RAW264.7, 24 h. In outline:
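RAW 264.7 cells co-treated with graded compound concentrations and interferon-γ (10 ng/mL) for 24 hours; nitric oxide in supernatants measured by Griess reaction. IC50 averaged over three experiments.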
A general note: The Griess reaction detects nitrite, a stable product of nitric oxide.

In the next series the test system is Liver. Put plainly: Drug level in CD1 mouse liver at 2 umol, ip after 6 hrs by HPLC/MS. Type of series: ADME, organism-based. Conditions: in vivo. In short, it runs like this: (§1)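 Female CD-1 mice dosed i.p. with 2 µmol compound in DMSO–cremophor–PBS (1:1:8). Sacrificed 6 hours later; liver, lung, whole blood and plasma collected for compound levels (tissue µmol/kg, blood/plasma µM).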

Series [2] can be described thus: Drug level in CD1 mouse whole blood at 2 umol, ip after 6 hrs by HPLC/MS. The series is classed as ADME, organism-based. Conditions: read-out: Drug uptake. In short, it runs like this: as §1
Series [3] in a line: Drug uptake in CD1 mouse plasma at 2 umol, ip after 6 hrs by HPLC/MS. Type of series: ADME, organism-based. The settings on record: read-out: Drug uptake. In outline: as §1
A further series has as its system Lung. The experiment in a line: Drug level in CD1 mouse lung at 2 umol, ip after 6 hrs by HPLC/MS. The series is classed as ADME, organism-based. The settings on record: in vivo. In short, it runs like this:
as §1

The test system of a further series is Mus musculus. The experiment in a line: Induction of HO1 in CD1 mouse liver at 2 umol, ip after 6 hrs by SDS-PAGE. The series is classed as functional, organism-based. In outline:
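CD-1 mice, 4 per group, given a single 2 µmol i.p. injection. Livers harvested after 6 h and homogenized. Lysates separated by SDS-PAGE, probed with HO-1 antibodies and developed by ECL.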

Series [4] in a line: Stability assessed as compound remaining after 24 hrs in presence of in 10% fetal bovine serum. The series is classed as ADME. The settings on record: cattle. In short, it runs like this:
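Compound incubated in RAW 264.7 cell growth medium (RPMI with 10% fetal bovine serum) at 37 °C. Percentage of material remaining followed over time up to 24 h.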

The source made the active and inactive calls. No cut-off for these calls is given here. Bounds are passed on as bounds.

In the case of `C=C(C)[C@@H]1CC[C@]2(C(=O)O)CC[C@]3(C)[C@H](CC[C@@H]4[C@@]5(C)C=C(C#N)C(=O)C(C)(C)[C@@H]5CC[C@]43C)[C@@H]12`, in series [1], the result was Active.

As a reminder, the IC50 is the concentration needed to halve the response being measured. `CC1(C)CC[C@]2(C(=O)O)CC[C@]3(C)[C@H](C(=O)C=C4[C@@]5(C)C=C(C#N)C(=O)C(C)(C)[C@@H]5CC[C@]43C)[C@@H]2C1` [BARDOXOLONE]: the IC50 in the series on RAW264.7 turned out to be 28.3 nM. Moreover, the figures for the Drug uptake in the series on Liver and in the series on Lung were 0.041 µmol/kg and 0.018 µmol/kg, respectively. Further, the concentration at 6 h in series [2] was found to be 19 µM; in series [3] it was 2 µM. Further, in series [1], the result was Active.

Turning to `CC1(C)CC[C@]2(C(=O)OC(=O)[C@]34CCC(C)(C)C[C@H]3[C@H]3C(=O)C=C5[C@@]6(C)C=C(C#N)C(=O)C(C)(C)[C@@H]6CC[C@@]5(C)[C@]3(C)CC4)CC[C@]3(C)[C@H](C(=O)C=C4[C@@]5(C)C=C(C#N)C(=O)C(C)(C)[C@@H]5CC[C@]43C)[C@@H]2C1`, in the series with RAW264.7, the IC50 is 14.7 nM. Moreover, the outcome (in the series on Mus musculus; in series [1]) was Active. Also, the Drug uptake in the series on Liver worked out at 0.045 µmol/kg; in the series with Lung, 0.031 µmol/kg. In addition, the outcome in series [4] was Active. Moreover, the concentration at 6 h in series [2] is 52 µM; in series [3], 43 µM.

For the compound `C=C(C)[C@@H]1CC[C@]2(C(=O)OC(=O)[C@]34CC[C@@H](C(=C)C)[C@@H]3[C@H]3CC[C@@H]5[C@@]6(C)C=C(C#N)C(=O)C(C)(C)[C@@H]6CC[C@@]5(C)[C@]3(C)CC4)CC[C@]3(C)[C@H](CC[C@@H]4[C@@]5(C)C=C(C#N)C(=O)C(C)(C)[C@@H]5CC[C@]43C)[C@@H]12` [LUPANE ANHYDRIDE], the IC50 with RAW264.7 was over 10000 nM. In series [1], the result was inactive.
